Screening results from PubChem BioAssay.
NRP1-CendR mod – NRP-1/CendR interaction modulation; O14786; FAM-RPARPAR peptide binding to NRP-1, fluorescence polarization; AID 602438; inhibition, % at 25 µM; 360,000 compounds, 0.85% hits;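 active means inhibition or corrected inhibition above about 18%, plus a signal ratio from 0.5 to 1.5, limit read from the data, passing the limit was not always enough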
CRFR2-BP antag – blocks CRF-induced signaling of the CRF-BP/CRF-R2 complex | HEK293 CRF-R2/CRF-BP, CRF-induced calcium fluorescence | inhibition, % at 11.8 µM | 350,000 compounds, 0.59% hits;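 active means inhibition of the ligand-induced calcium signal above about 50% at the single tested concentration, limit read from the data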
KLK7 zymogen act – activates the human kallikrein-7 zymogen; P49862; purified proKLK7, EDANS-DABCYL substrate fluorescence; 100% is mature enzyme control, 0% vehicle; activation, % at 7 µM; 370,000 compounds, 0.9% hits; AID 652039;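 active means activation above the mean of all tested compounds plus 3 SD, computed per campaign excluding outliers beyond control limits, cut at about 13% in these data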
Target sequence (P49862 whole entry, looked up): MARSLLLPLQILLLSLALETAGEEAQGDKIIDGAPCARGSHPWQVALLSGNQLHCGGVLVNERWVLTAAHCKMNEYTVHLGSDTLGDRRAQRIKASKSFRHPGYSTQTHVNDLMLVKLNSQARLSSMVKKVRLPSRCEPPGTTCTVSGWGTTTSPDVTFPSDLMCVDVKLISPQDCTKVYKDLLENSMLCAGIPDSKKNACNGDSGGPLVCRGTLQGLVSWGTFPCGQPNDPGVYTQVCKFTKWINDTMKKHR
Tn7 DDE FP – inhibitors of Tn7 peptide binding to human fibrin DD(E) | P02675 | FP displacement of FITC-Tn7 peptide from fibrin DD(E); 0% = median of compound wells per plate | inhibition, % at 8.3 µM | 370,000 compounds, 0.13% hits | AID 720508;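 active means inhibition above the mean of compounds falling within the control limits plus 3 SD of them, cut at about 14% in these data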
Target sequence (P02675 whole entry, looked up): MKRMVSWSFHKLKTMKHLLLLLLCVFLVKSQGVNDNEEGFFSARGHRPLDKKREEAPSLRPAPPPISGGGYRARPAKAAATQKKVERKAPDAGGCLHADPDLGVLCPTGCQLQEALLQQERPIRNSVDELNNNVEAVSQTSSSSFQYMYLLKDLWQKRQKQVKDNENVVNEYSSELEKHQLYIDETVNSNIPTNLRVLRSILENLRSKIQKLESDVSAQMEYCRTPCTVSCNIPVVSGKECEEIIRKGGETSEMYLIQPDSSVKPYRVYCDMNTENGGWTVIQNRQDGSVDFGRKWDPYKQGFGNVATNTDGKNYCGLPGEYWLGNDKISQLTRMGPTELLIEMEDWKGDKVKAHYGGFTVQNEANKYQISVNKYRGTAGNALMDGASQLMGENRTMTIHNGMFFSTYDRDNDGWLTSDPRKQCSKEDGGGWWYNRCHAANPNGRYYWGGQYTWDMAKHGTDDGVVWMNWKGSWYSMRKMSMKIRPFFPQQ
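Test system: human clot-derived fibrin DD(E) complex / Quantity: 2 µM final DD(E) protein / Incubation: 10 min plus 3 h, room temperature / Measured by: fluorescence polarization / Benchmarks: high control of 10 µM Aha-Tn7 peptide / Replicates: singlicate testing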
DDE Tn6 FP inh – DD(E)-Tn6 binding inhibition, primary FP screen. inhibition, % at 8.3 µM. P02675. Fibrin DD(E) TRITC-Tn6 fluorescence polarization displacement. AID 720509. 370,000 compounds, 0.21% hits;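 active means inhibition above a per-campaign cutoff: mean of compounds within control limits plus 3 SD, cut at about 15% in these data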
CRFBP-R2 agonist – agonists of human CRF-binding protein/CRF-R2 receptor complex | HEK293 CRF-R2/CRF-BP, calcium dye fluorescence (FLIPR); percent of saturating CRF peptide response | activation, % at 13.2 µM | 350,000 compounds, 0.46% hits | AID 588473;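 active means activation of at least 50%, plus an integration ratio under a set limit after plate pattern correction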
Each line names hits and unclear results; the compound was inactive in the other large screens. Only some compounds are listed: those with a hit (about 2.9% of all), similar ones and a draw of the others.

Cc1ccc(NC(=O)C2CC3CCC2C3)cc1 (stereo not drawn)	none (no result: NRP1-CendR mod, CRFR2-BP antag, KLK7 zymogen act, CRFBP-R2 agonist)
CC(C)(C)C1COc2ccccc2N1C(=O)c1ccccc1Cl (stereo not drawn)	CRFBP-R2 agonist 57
Cc1ccccc1NC(=O)[C@@H]1CC(=O)O[C@@H]1c1ccccc1	none (no result: NRP1-CendR mod, CRFR2-BP antag, CRFBP-R2 agonist)
CCn1nc(C)c(CCC(=O)O)c1C	none
COc1ccc2cc(C(=O)N/N=C/c3sc4ccccc4c3O)ccc2c1	CRFBP-R2 agonist 166
O=C(CSc1nccc(-c2ccc(Br)cc2)n1)NCCc1ccccc1	NRP1-CendR mod 28
CCc1noc(C)c1C(=O)N1CCSC1=Nc1cccc(Cl)c1C	CRFR2-BP antag 71.2
Cc1ccc(-n2c(Cl)c(Cl)[nH]c(=O)c2=O)cc1	CRFR2-BP antag 50.8
COC(=O)[C@]12C[C@H](CC(=O)N3CCOCC3)C(=O)N(CCc3ccc(OC)c(OC)c3)C1=C[C@H](C1CCCC1)O[C@@H]2C	none (no result: NRP1-CendR mod, CRFR2-BP antag, CRFBP-R2 agonist)
OCC1CCCN(C(=S)Nc2ccc(OC(F)F)cc2)C1 (stereo not drawn)	none
O=C(CSc1nncs1)NNC(=O)c1ccccc1Br	NRP1-CendR mod 20
COc1ccc(OC)c(/C=C2/Sc3ccccc3C2=O)c1	CRFBP-R2 agonist 197.3
CN(C)c1ccc(/C=C(\C#N)C(=O)c2ccccc2)cc1	CRFBP-R2 agonist 211.7
O=C(c1cccc(S(=O)(=O)N2CCOCC2)c1)N(Cc1ccc(F)cc1)Cc1ccco1	CRFR2-BP antag 55.2
COc1ccc(N(C(=O)c2ccco2)C(C(=O)NC2CCCC2)c2ccc(N3CCOCC3)cc2)c(OC)c1 (stereo not drawn)	CRFR2-BP antag 52.6
COc1ccc(C2CC(=O)C=C(NC3CCCC3)C2)cc1 (stereo not drawn)	NRP1-CendR mod 29
O=C(N/N=C/c1ccsc1)c1cc(-c2cccs2)nc2ccccc12	none
CCCC(C)NC(=O)CN(Cc1ccco1)S(=O)(=O)c1ccccc1 (stereo not drawn)	NRP1-CendR mod 22.8
CCOC(=O)Cc1nc(N2CCN(C(=O)C3CCCO3)CC2)c2c(C)c(C(=O)OCC)sc2n1 (stereo not drawn)	none (no result: NRP1-CendR mod, CRFR2-BP antag, CRFBP-R2 agonist)
O=C(NNC(=O)c1ccc(S(=O)(=O)N2CCCCC2)cc1)c1ccccc1	none
CCCCOC(=O)CCN1C(=O)/C(=C2\SC(=S)N(CCC(=O)OCCCC)C2=O)SC1=S	NRP1-CendR mod 27.7
Clc1ccc2nc3c4ccccc4cnn3c2c1	none
CCN(CC)C(=O)Cn1c(=O)c2ccccc2n2c(=S)sc(-c3cccc(C)c3)c12	CRFBP-R2 agonist 55.3
C[C@H]1COc2cc(Br)ccc2S(=O)(=O)N1Cc1cn(Cc2ccccc2)nn1	none (no result: NRP1-CendR mod, CRFR2-BP antag, CRFBP-R2 agonist)
COc1ccccc1Nc1nc(Cl)nc(Nc2ccccc2OC)n1	NRP1-CendR mod 26
O=c1cc[nH]c2c(Cl)cccc12	CRFR2-BP antag 92
COc1ccc(C(=O)NC(=S)NNC(=O)c2ccccc2O)cc1	CRFBP-R2 agonist 59
CC1(C)CCCN(C(=O)c2ccc3c(c2NCCO)C(=O)c2ccccc2C3=O)C1	NRP1-CendR mod 27.5
CC(C)CN1C(=O)[C@@]2(CC(=O)N(C)C2c2ccccc2)c2cc(-n3cc(CCCC#N)nn3)ccc21 (stereo partly drawn)	none (no result: NRP1-CendR mod, CRFR2-BP antag, CRFBP-R2 agonist)
CC1CCN(C(=O)C2CCN(S(=O)(=O)c3cccs3)CC2)CC1	CRFR2-BP antag 105.6
Cc1cc(NS(=O)(=O)c2ccc(NC(=O)CCCC(=O)O)cc2)nc(C)n1	NRP1-CendR mod 45
COc1cccc(CN(C)Cc2cc(=O)oc3c(C)c(C)ccc23)c1	none
COc1ccc(N/N=C(/C#N)S(=O)(=O)c2nsc(C)c2C#N)cc1	none
O=C(Nc1cc(-c2ccccc2)sc1C(=O)O)c1cccc(F)c1	CRFR2-BP antag 73
Cc1cnccc1CNC(=O)CC1C(=O)NCCN1CC(C)(C)C (stereo not drawn)	NRP1-CendR mod 26
O=C1CC(N2CCN(c3nc4ccccc4s3)CC2)C(=O)N1c1ccc(F)cc1 (stereo not drawn)	none
c1ccc(-c2nnnn2-c2ccccn2)cc1	none
C=CS(=O)(=O)N(Cc1nnn(Cc2ccccc2)c1Br)[C@@H](CC(C)C)C(=O)OC	none (no result: NRP1-CendR mod, CRFR2-BP antag, CRFBP-R2 agonist)
O=C1C=C(NCc2ccccc2)C2(CCCCC2)O1	none
COCCN(C(=S)Nc1ccc(C)cc1C)C(C)c1cccs1 (stereo not drawn)	none
CC1CC(C)CN(C(=O)C2CCN(S(=O)(=O)c3cccs3)CC2)C1 (stereo not drawn)	none
O=[N+]([O-])c1ccc(CN2CCN(c3ccccc3)CC2)o1	NRP1-CendR mod 28
CCCCCCN1CCS(=O)(=O)N(Cc2ccc(C)cc2)C(C(=O)OC)C1 (stereo not drawn)	none (no result: NRP1-CendR mod, CRFR2-BP antag, CRFBP-R2 agonist)
CCCCNC(=O)C[C@H]1C[C@@]2(C(=O)OC)C(=C[C@H](COCc3ccccc3)O[C@@H]2C)N(Cc2ccco2)C1=O	none (no result: NRP1-CendR mod, CRFR2-BP antag, CRFBP-R2 agonist)
COc1ccc(S(=O)(=O)N2CCN(CC(=O)NC(C)c3cccs3)CC2)cc1 (stereo not drawn)	none
CN(C)c1ccc(C(=O)C=Cc2ccc([N+](=O)[O-])cc2)cc1	none
COc1ccc2[nH]c3c(c2c1)CCN[C@]31C(=O)N(Cc2cn(Cc3ccccc3)nn2)c2ccc(F)cc21	none (no result: NRP1-CendR mod, CRFR2-BP antag, CRFBP-R2 agonist)
O=C(NCCOC(=O)c1ccccc1)c1ccccc1	NRP1-CendR mod 22
O=C(Nc1ccccc1Br)C1CC(=O)N(c2ccc3c4c(cccc24)CC3)C1 (stereo not drawn)	NRP1-CendR mod 38
O=C(NCC(c1ccccc1)c1ccccc1)[C@H](Cc1ccccc1)NC1(C(=O)NC2CCCCC2)CCCC1	none (no result: NRP1-CendR mod, CRFR2-BP antag, KLK7 zymogen act, CRFBP-R2 agonist)
Cc1ccccc1Cn1cc(COC(=O)NCC(C)C)nn1	none (no result: NRP1-CendR mod, CRFR2-BP antag, CRFBP-R2 agonist)
CC(C)(C)c1ccc(NC(=O)CSc2n[nH]c(=O)n2C2CC2)cc1	none
CCOC(=O)c1ccc(N2C(=O)c3cccc4c(C(=O)O)ccc(c34)C2=O)cc1	none
CCC1CCc2sc(C(=O)Nc3cc(S(=O)(=O)N4CCOCC4)ccc3OC)cc2C1 (stereo not drawn)	none (no result: NRP1-CendR mod, CRFR2-BP antag, KLK7 zymogen act, CRFBP-R2 agonist)
CCOC(=O)[C@]12CCCC=C1N(Cc1ccc(OC)cc1)C(=O)[C@@H]2CC(=O)N1CCN(C(=O)c2ccco2)CC1	none (no result: NRP1-CendR mod, CRFR2-BP antag, CRFBP-R2 agonist)
COc1cc(C=C2C(=O)c3ccccc3C2=O)cc(OC)c1OC	CRFR2-BP antag 88
C[C@@H]1CN([C@@H](C)CN(C)C)C(=O)c2cc(NC(=O)Nc3ccccc3)ccc2O[C@@H](C)CCCCO[C@H]1CN(C)S(=O)(=O)c1ccc(F)cc1	none (no result: NRP1-CendR mod, CRFR2-BP antag, KLK7 zymogen act, CRFBP-R2 agonist)
COCCNC(=O)CN1CCCCCC1	NRP1-CendR mod 26
O=C(OC1CCOC1=O)C1CCN(S(=O)(=O)c2c(Cl)cccc2Cl)CC1 (stereo not drawn)	NRP1-CendR mod 20
